Measured values reported in ChEMBL document CHEMBL1250498, “Design, synthesis and pro-apoptotic antitumour properties of indole-based 3,5-disubstituted oxadiazoles” (Eur J Med Chem, 2010).
pIC50: −log10 of the molar value.

Key:
[1] = Anticancer activity against human COLO320 cells after 72 hrs by WST-1 assay; type: functional, cell-based; conditions: COLO 320, 72 h
Procedure, shortened: (§1)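 Cells grown in DMEM with 2 mM L-glutamine, 10% FBS, 2.5% horse serum, penicillin and streptomycin, 37 °C, 5% CO2. Seeded at 2 × 10³/well, exposed 72 h to 0.1–50 µM (DMSO ≤0.2% in medium). WST-1 formazan absorbance read at 450 nm. Inhibition taken as % absorbance reduction versus control; IC50 from non-linear least-squares fit. Triplicate, independent experiments averaged.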

MIA PaCa-2 [2] = experiment: Anticancer activity against human MIAPaCa2 cells after 72 hrs by WST-1 assay; type: functional, cell-based; conditions: MIA PaCa-2, 72 h; procedure, shortened: as §1
MCF7 = experiment: Anticancer activity against human MCF7 cells after 72 hrs by WST-1 assay; type: functional, cell-based; conditions: MCF7, 72 h; procedure, shortened: as §1
Jurkat = experiment: Anticancer activity against human Jurkat cells after 72 hrs by WST-1 assay; type: functional, cell-based; procedure, shortened: as §1
COLO 320 [3] = experiment: Induction of apoptosis in human COLO320 cells assessed as increase in intraneucleosomal DNA fragmentation at 100 uM after 24 hrs by ELISA relative to control; type: functional
Procedure, shortened: (§2)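 Dosed at 100 µM for 24 h. Trypsin-harvested cells pooled with detached cells. Cytoplasmic histone-associated DNA fragments (released nucleosomes) measured by sandwich ELISA using a mouse monoclonal anti-DNA/histone antibody. Given as fold over untreated control; duplicate, mean ± SEM.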

MIA PaCa-2 [4] = experiment: Induction of apoptosis in human MIAPaCa2 cells assessed as increase in intraneucleosomal DNA fragmentation at 100 uM after 24 hrs by ELISA relative to control; type: functional; procedure, shortened: as §2
COLO 320 [5] = experiment: Induction of apoptosis in human COLO320 cells assessed as increase in caspase 3/7 activation at 100 uM after 24 hrs by spectrophotometry relative to control; type: functional
Procedure, shortened: (§3)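 Seeded at 7 × 10³/well and dosed 100 µM for 24 h. Caspase-3/7 substrate then added; fluorescence read with excitation 485 nm and emission 530 nm. Result given as the ratio of treated-cell signal to untreated vehicle-only cells.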

MIA PaCa-2 [6] = experiment: Induction of apoptosis in human MIAPaCa2 cells assessed as increase in caspase 3/7 activation at 100 uM after 24 hrs by spectrophotometry relative to control; type: functional; procedure, shortened: as §3

| pIC50 (MIA PaCa-2 [2]) | pIC50 (MCF7) | pIC50 (Jurkat) | SMILES | pIC50 [1] | fold change (FC) (COLO 320 [3]) | fold change (FC) (MIA PaCa-2 [4]) | fold change (FC) (COLO 320 [5]) | fold change (FC) (MIA PaCa-2 [6]) |
| --- | --- | --- | --- | --- | --- | --- | --- | --- |
| 4.52 | < 4.30 | < 4.30 | Cc1noc(-c2cc3ccccc3[nH]2)n1 | 4.93 |  |  |  |  |
| < 4.30 | < 4.30 | < 4.30 | Clc1ccc(-c2noc(-c3cc4cc(Cl)ccc4[nH]3)n2)cc1 | 4.60 |  |  |  |  |
| < 4.30 | < 4.30 | < 4.30 | Fc1ccc2[nH]c(-c3nc(-c4ccc(Cl)cc4)no3)cc2c1 | < 4.30 |  |  |  |  |
| 4.73 | < 4.30 | < 4.30 | Nc1noc(-c2cc3ccccc3[nH]2)n1 | 4.56 |  |  |  |  |
| < 4.30 | < 4.30 | < 4.30 | Cn1c(-c2nc(-c3ccc(Cl)cc3)no2)cc2cc(Cl)ccc21 | 4.77 |  |  |  |  |
| 5.25 | < 4.30 | < 4.30 | COc1ccc(-c2noc(-c3cc4cc(OC)ccc4[nH]3)n2)cc1 | 4.55 | 1.2 | 1.9 | 1.1 | 2 |
| 4.47 | 4.46 | 4.47 | Fc1ccc2[nH]c(-c3nc(-c4ccccc4)no3)cc2c1 | 4.97 | 5.3 | 6.9 | 4.4 | 1.2 |
| 4.64 | 4.54 | < 4.30 | Clc1ccc2[nH]c(-c3nc(-c4ccccc4)no3)cc2c1 | 4.78 | 2.1 | 1.9 | 1.3 | 1.9 |
| < 4.30 | < 4.30 | < 4.30 | COc1ccc(-c2noc(-c3cc4ccccc4[nH]3)n2)cc1 | 4.56 |  |  |  |  |
| 4.72 | < 4.30 | < 4.30 | Clc1ccc(-c2noc(-c3cc4ccccc4[nH]3)n2)cc1 | 4.86 | 3 | 1 | 0.3 | 1.2 |
| 5.11 | < 4.30 | < 4.30 | COc1ccc(-c2noc(-c3cc4cc(Cl)ccc4[nH]3)n2)cc1 | 5.02 | 1.2 | 1.4 | 4.2 | 1.4 |
| < 4.30 | < 4.30 | < 4.30 | O=[N+]([O-])c1ccc2[nH]c(-c3nc(-c4ccccc4)no3)cc2c1 | 4.90 |  |  |  |  |
| 4.75 | < 4.30 | < 4.30 | O=[N+]([O-])c1ccc2[nH]c(-c3nc(-c4ccc(Cl)cc4)no3)cc2c1 | 5.11 | 1.8 | 2.7 | 6.4 | 23.9 |
| 4.49 | < 4.30 | < 4.30 | COc1ccc2[nH]c(-c3nc(-c4ccccc4)no3)cc2c1 | 4.73 |  |  |  |  |
| 4.66 | 4.34 | < 4.30 | c1ccc(-c2noc(-c3cc4ccccc4[nH]3)n2)cc1 | 4.92 | 2.5 | 1.4 | 3.1 | 1.2 |
| 4.71 | 4.91 | 4.64 | Cc1noc(-c2cc3cc(F)ccc3[nH]2)n1 | 4.74 | 1 | 7.3 | 1.5 | 1.3 |
| 4.64 | < 4.30 | < 4.30 | COc1ccc2[nH]c(-c3nc(-c4ccc(Cl)cc4)no3)cc2c1 | 4.89 | 1.8 | 1.2 | 4.5 | 10.1 |
| 4.89 | 4.59 | 4.57 | Oc1ccc2[nH]c(-c3nc(-c4ccccc4)no3)cc2c1 | 4.80 | 4.3 | 7.3 | 3.6 | 0.7 |
| 4.64 | < 4.30 | < 4.30 | COc1ccc(-c2noc(-c3cc4ccccc4n3C)n2)cc1 | < 4.30 |  |  |  |  |
| < 4.30 | 4.78 | 4.70 | COc1ccc2[nH]c(-c3nc(C)no3)cc2c1 | 4.98 |  |  |  |  |
| < 4.30 | < 4.30 | < 4.30 | FC(F)(F)c1ccc(-c2noc(-c3sccc3Cl)n2)cc1 | 5.92 |  |  |  |  |
| < 4.30 | 4.46 | 4.67 | Cc1noc(-c2cc3cc(Cl)ccc3[nH]2)n1 | 4.71 |  |  |  |  |
| 4.99 | < 4.30 | < 4.30 | COc1ccc(-c2noc(-c3cc4cc(F)ccc4[nH]3)n2)cc1 | 4.83 | 1.4 | 2.2 | 2.1 | 5 |
